In ChEMBL document CHEMBL1131460, “2-substituted (2SR)-2-amino-2-((1SR,2SR)-2-carboxycycloprop-1-yl)glycines as potent and selective antagonists of group II metabotropic glutamate receptors. 2. Effects of aromatic substitution, pharmacological characterization, and bioavailability” (J Med Chem, 1998):

Key:
[1] = Maximum concentration achieved in rat brain when administered intravenously at a dose of 10 mg/kg; type: ADME, organism-based; parameters: dose 10 mg/kg, route intravenous; conditions: iv
In short: (§1)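 Male Fischer 344 rats dosed iv or ip at 10 mg/kg, or orally at 10 or 100 mg/kg; five rats per route and dose. Blood and brain taken from one rat per time point (0.25, 0.5, 1, 2, 4 h after iv/ip; 0.5, 1, 2, 4, 6 h after po). Plasma and brain homogenates derivatized, extracted, assayed by negative-ion chemical ionization GCMS (LOQ 100 pg/mL plasma, 1 ng/g brain).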

[2] = Bioavailability in rat (dose 10 mg/kg p.o.); type: ADME, organism-based; conditions: in vivo, po
[3] = Plasma concentration after 1 hr at a dose of 10 mg/kg when administered perorally; conditions: po
[4] = Plasma concentration after 4 hr at a dose of 100 mg/kg when administered perorally; conditions: po
[5] = Brain concentration after 2 hr at a dose of 10 mg/kg when administered intravenously; conditions: iv
[6] = Brain concentration after 4 hr at a dose of 10 mg/kg when administered intravenously; conditions: iv
[7] = Brain concentration after 1 hr at a dose of 100 mg/kg when administered perorally; conditions: po
[8] = Maximum concentration achieved in rat brain when administered intraperitoneally at a dose of 10 mg/kg; type: ADME, organism-based; parameters: dose 10 mg/kg, route intraperitoneal; conditions: ip; in short: as §1
[9] = Time of maximum concentration achieved in rat plasma when administered intravenously at a dose of 10 mg/kg; type: ADME, organism-based; parameters: dose 10 mg/kg, route intravenous; conditions: iv; in short: as §1
[10] = Binding affinity for Group II Metabotropic glutamate receptor was measured using [3H]glutamate in rat forebrain membranes; type: cell membranes, Membrane
In short: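 ACPD-sensitive [³H]glutamate binding to group II mGluRs in rat forebrain membranes, reported as IC50. Most values are single-point determinations; others are averages of two or three determinations. Values in parentheses are percent radioligand displacement at 1 μM.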

in vivo [11] = conditions: plasma, iv, 10 mg/kg
[12] = Brain concentration after 2 hr at a dose of 100 mg/kg when administered perorally; conditions: po
[13] = Clearance rate in rat plasma when administered intraperitoneally at a dose of 10 mg/kg; type: ADME, organism-based; parameters: dose 10 mg/kg, route intraperitoneal; conditions: ip, read-out: Clp (converted)
In short: (§2)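 Male Fischer 344 rats were dosed at 10 mg/kg iv, 10 mg/kg ip, or 10 or 100 mg/kg po, with five rats per route and dose. One rat was sampled for blood and brain at each time: 0.25, 0.5, 1, 2 and 4 h after iv/ip, and 0.5, 1, 2, 4 and 6 h after po. Plasma and brain homogenates were derivatized, extracted and quantified by negative-ion chemical ionization GCMS (LOQ 100 pg/mL plasma, 1 ng/g brain).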

[14] = Maximum concentration achieved in rat brain when administered perorally at a dose of 10 mg/kg; type: ADME, organism-based; parameters: dose 10 mg/kg, route oral; conditions: po; in short: as §1
[15] = Plasma concentration after 1 hr at a dose of 10 mg/kg when administered intraperitoneally; conditions: ip
Rattus norvegicus [16] = test: Bioavailability was evaluated in rat plasma when administered intravenously at a dose of 10 mg/kg; <Tr>; type: ADME, organism-based; conditions: in vivo, iv
[17] = Brain concentration after 4 hr at a dose of 100 mg/kg when administered perorally; conditions: po
[18] = Half-life in rat plasma when administered perorally at a dose of 10 mg/kg; type: ADME, organism-based; parameters: dose 10 mg/kg, route oral; conditions: po; in short: as §2
[19] = Plasma concentration after 2 hr at a dose of 10 mg/kg when administered perorally; conditions: po
[20] = Half-life in rat plasma when administered perorally at a dose of 100 mg/kg; type: ADME, organism-based; parameters: dose 100 mg/kg, route oral; conditions: po; in short: as §1
[21] = Time of maximum concentration achieved in rat plasma when administered intraperitoneally at a dose of 10 mg/kg; type: ADME, organism-based; parameters: dose 10 mg/kg, route intraperitoneal; conditions: ip; in short: as §1
[22] = Plasma concentration after 0.5 hr at a dose of 10 mg/kg when administered intraperitoneally; conditions: ip
[23] = Half-life in rat brain when administered intravenously at a dose of 10 mg/kg; type: ADME, organism-based; parameters: dose 10 mg/kg, route intravenous; conditions: iv
[24] = Brain concentration after 0.5 h at a dose of 100 mg/kg when administered perorally; conditions: po
[25] = Plasma concentration after 4 hr at a dose of 10 mg/kg when administered intraperitoneally; conditions: ip
Rattus norvegicus [26] = test: Area under curve was evaluated in rat plasma when administered perorally at a dose of 100 mg/kg for infinite hours; type: ADME, organism-based; parameters: time infinity, dose 100 mg/kg, route oral; conditions: in vivo, po; in short: as §2
[27] = Brain concentration after 0.5 hr at a dose of 10 mg/kg when administered intravenously; conditions: iv
[28] = Brain concentration after 4 hr at a dose of 10 mg/kg when administered perorally; conditions: po
[29] = Brain concentration after 0.5 h at a dose of 10 mg/kg when administered intraperitoneally; conditions: ip
[30] = Maximum concentration achieved in rat plasma when administered intravenously at a dose of 10 mg/kg; type: ADME, organism-based; parameters: dose 10 mg/kg, route intravenous; conditions: iv; in short: as §1
[31] = Brain concentration after 6 hr at a dose of 100 mg/kg when administered perorally; conditions: po
[32] = Time of maximum concentration achieved in rat brain when administered perorally at a dose of 10 mg/kg; type: ADME, organism-based; parameters: dose 10 mg/kg, route oral; conditions: po; in short: as §1
[33] = Plasma concentration after 0.5 hr at a dose of 10 mg/kg when administered perorally; conditions: po
Rattus norvegicus [34] = test: Area under curve was evaluated in rat brain when administered intravenously at a dose of 10 mg/kg for 4 or 6 hours; type: ADME, organism-based; parameters: dose 10 mg/kg, route intravenous; conditions: in vivo, iv
[35] = Brain concentration after 1 hr at a dose of 10 mg/kg when administered perorally; conditions: po
[36] = Plasma concentration after 4 hr at a dose of 10 mg/kg when administered perorally; conditions: po
[37] = Plasma concentration after 0.5 hr at a dose of 10 mg/kg when administered intravenously; conditions: iv
[38] = Maximum concentration achieved in rat plasma when administered perorally at a dose of 100 mg/kg; type: ADME, organism-based; parameters: dose 100 mg/kg, route oral; conditions: po; in short: as §1
[39] = Brain concentration after 6 hr at a dose of 10 mg/kg when administered perorally; conditions: po
Rattus norvegicus [40] = test: Area under curve was evaluated in rat brain when administered intraperitoneally at a dose of 10 mg/kg for 4 or 6 hours; type: ADME, organism-based; parameters: dose 10 mg/kg, route intraperitoneal; conditions: in vivo, ip
Rattus norvegicus [41] = test: Bioavailability was evaluated in rat plasma when administered intraperitoneally at a dose of 10 mg/kg; type: ADME, organism-based; conditions: in vivo, ip
[42] = Brain concentration after 1 hr at a dose of 10 mg/kg when administered intraperitoneally; conditions: ip
[43] = Volume of distribution in rat plasma when administered intraperitoneally at a dose of 10 mg/kg; conditions: ip
in vivo [44] = conditions: plasma, ip, 10 mg/kg
Rattus norvegicus [45] = test: Area under curve was evaluated in rat plasma when administered intraperitoneally at a dose of 10 mg/kg for 4 or 6 hours; type: ADME, organism-based; parameters: dose 10 mg/kg, route intraperitoneal; conditions: in vivo, ip; in short: as §2
Rattus norvegicus [46] = test: Area under curve was evaluated in rat plasma when administered intravenously at a dose of 10 mg/kg for 4 or 6 hours; type: ADME, organism-based; parameters: dose 10 mg/kg, route intravenous; conditions: in vivo, iv; in short: as §2
[47] = Half-life in rat brain when administered intraperitoneally at a dose of 10 mg/kg; type: ADME, organism-based; parameters: dose 10 mg/kg, route intraperitoneal; conditions: ip
Rattus norvegicus [48] = test: Area under curve was evaluated in rat plasma when administered perorally at a dose of 100 mg/kg for 4 or 6 hours; type: ADME, organism-based; parameters: dose 100 mg/kg, route oral; conditions: in vivo, po; in short: as §2

Which Cmax [1] does the source give for `N[C@](CC1c2ccccc2Oc2ccccc21)(C(=O)O)[C@H]1C[C@@H]1C(=O)O` here?
The Cmax was 243 ng/g.

And the F [2]?
Its F is 2%.

What about the bioavailability [2] of the same molecule?
Its bioavailability is 3.4%.

And the concentration at 1 h [3]?
Its concentration at 1 h is 48.3 ng/mL.

What about the concentration at 4 h [4] of the same molecule?
The concentration at 4 h was 95.5 ng/mL.

What about the concentration at 2 h [5] of the same molecule?
Its concentration at 2 h is 177 ng/g.

What about the concentration at 4 h [6] of the same molecule?
Its concentration at 4 h is 145 ng/g.

And the concentration at 1 h [7]?
The concentration at 1 h was 16.4 ng/g.

What about the Cmax [8] of the same molecule?
Its Cmax is 246 ng/g.

What about the Tmax [9] of the same molecule?
Its Tmax is 0.25 h.

What about the IC50 [10] of the same molecule?
Its IC50 is 2.9 nM.

What about the concentration at 0.25 h (in vivo [11]) of the same molecule?
Its concentration at 0.25 h is 12000 ng/mL.

What about the concentration at 2 h [12] of the same molecule?
Its concentration at 2 h is 23.9 ng/g.

What about the CL/F [13] of the same molecule?
Its CL/F is 13 mL/min/kg.

And the Cmax [14]?
The Cmax was 7.4 ng/g.

And the concentration at 1 h [15]?
The concentration at 1 h was 4570 ng/mL.

And the Bioavailabiility (Rattus norvegicus [16])?
The Bioavailabiility was “<Tr>”.

And the concentration at 4 h [17]?
Its concentration at 4 h is 20.1 ng/g.

What about the half-life [18] of the same molecule?
Its half-life is 2.64 h.

What about the concentration at 2 h [19] of the same molecule?
Its concentration at 2 h is 50 ng/mL.

What about the half-life [20] of the same molecule?
The half-life was 1.94 h.

What about the Tmax [21] of the same molecule?
Its Tmax is 0.25 h.

And the concentration at 0.5 h [22]?
The concentration at 0.5 h was 10700 ng/mL.

What about the half-life [23] of the same molecule?
Its half-life is 5.43 h.

What about the concentration at 0.5 h [24] of the same molecule?
The concentration at 0.5 h was 5.1 ng/g.

And the concentration at 4 h [25]?
The concentration at 4 h was 39.9 ng/mL.

And the AUC (Rattus norvegicus [26])?
Its AUC is 1660 ng·h/mL.

What about the concentration at 0.5 h [27] of the same molecule?
Its concentration at 0.5 h is 243 ng/g.

And the concentration at 4 h [28]?
Its concentration at 4 h is 7.4 ng/g.

What about the concentration at 0.5 h [29] of the same molecule?
Its concentration at 0.5 h is 246 ng/g.

And the Cmax [30]?
Its Cmax is 12000 ng/mL.

And the concentration at 6 h [31]?
Its concentration at 6 h is 29.6 ng/g.

And the Tmax [32]?
The Tmax was 4 h.

What about the concentration at 0.5 h [33] of the same molecule?
The concentration at 0.5 h was 64.1 ng/mL.

What about the AUC (Rattus norvegicus [34]) of the same molecule?
Its AUC is 701 ng·h/mL.

And the concentration at 1 h [35]?
The concentration at 1 h was 2.1 ng/g.

What about the concentration at 4 h [36] of the same molecule?
Its concentration at 4 h is 28.3 ng/mL.

And the concentration at 0.5 h [37]?
The concentration at 0.5 h was 5970 ng/mL.

And the Cmax [38]?
Its Cmax is 475 ng/mL.

And the concentration at 6 h [39]?
The concentration at 6 h was 4.8 ng/g.

And the AUC (Rattus norvegicus [40])?
The AUC was 774 ng·h/mL.

What about the Bioavailabiility (Rattus norvegicus [41]) of the same molecule?
The Bioavailabiility was 152%.

And the concentration at 1 h [42]?
The concentration at 1 h was 235 ng/g.

And the Vd [43]?
Its Vd is 0.49 L/kg.

And the concentration at 0.25 h (in vivo [44])?
Its concentration at 0.25 h is 14300 ng/mL.

What about the AUC (Rattus norvegicus [45]) of the same molecule?
Its AUC is 12700 ng·h/mL.

And the AUC (Rattus norvegicus [46])?
Its AUC is 8370 ng·h/mL.

What about the half-life [47] of the same molecule?
Its half-life is 4.75 h.

What about the AUC (Rattus norvegicus [48]) of the same molecule?
The AUC was 1380 ng·h/mL.
